From PubChem
HUVEC inhibit: blocks proliferation of human endothelial cells; 86,000 tested, 1.1% active; HUVEC proliferation, CellTiter-Glo luminescence, 72 h; hits give low values; viability, % at 10 µM (by protocol);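 active means viability at or below 30%; inactive means viability above 30%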
bCat KO growth: beta-catenin-lacking colon tumor cell growth suppression. viability, % at 10 µM. HCT116 beta-catenin knockout viability, CellTiter-Glo, 60 h; hits give low values. AID 818. 140,000 tested, 1.5% active;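 active means viability at or under a set limit, the compound median less 4 SD, cut at about 6% in these data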
H69AR growth 86K: growth inhibitors of human H69AR lung tumor cells. H69AR lung tumor viability, ATP luminescence, 72 h; hits give low values. viability, % at 10 µM. 85,000 tested, 6% active;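 active means viability at or below 40%; inactive means viability above 40%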;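 further: multidrug resistant small cell line overexpressing MRP-1 efflux transporter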
Lung fibro prol: blocks proliferation of human lung fibroblasts; 85,000 tested, 1.1% active; viability, % at 10 µM; LL 47 human lung fibroblast viability, ATP luminescence; hits give low values; AID 719;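 active means viability at or below 50% in the single dose screen; inactive means viability above 50%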;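 further: compound exposure lasted 72 h before the ATP readout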
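Material: Human LL 47 lung fibroblast cells | Input: 1,150 cells/well | Buffer or medium: IMEM plus 15% FBS | Compound dosing: 0.1% DMSO in all compound wells | Times: Overnight cell rest, 72 h compound treatment at 37 °C | Signal: CellTiter-Glo luminescence measuring cellular ATP | Measure: % viability versus median cells-only luminescence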
HCT116 PTEN-null: suppresses growth of cells with PTEN deletion | HCT116 PTEN-null viability, CellTiter-Glo, 60 h; hits give low values | viability, % at 10 µM | 140,000 tested, 1.2% active | AID 827;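 active means viability at or below a set limit, 4 SD under the median of all tested compounds, cut at about 3.7% in these data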;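 further: PTEN knockout HCT116 line with beta catenin targeted HCT116 as companion control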
Of the large screens only hits and unclear results are named; the others gave an inactive call. Only a selection was taken, and hits are over-represented in it overall.

CCOc1ccc(CC(=O)Nc2c(C(=O)Nc3ccccc3)oc3ccccc23)cc1OCC	H69AR growth 86K 35
CCCCCn1cnc2c(sc3nc4c(cc32)CSC(C)(C)C4)c1=O	none (no result: HUVEC inhibit, H69AR growth 86K, Lung fibro prol)
Cc1c(C(=O)NN)nc2ccccn12	none (no result: HUVEC inhibit, H69AR growth 86K, Lung fibro prol)
CCOc1ccc(CC(=NCCc2ccccc2)C2=C(O)CC(C)(C)CC2=O)cc1OCC	none (no result: HUVEC inhibit, H69AR growth 86K, Lung fibro prol)
Cn1nc(CC(=O)NCc2cccc3ccccc23)c2ccccc2c1=O	H69AR growth 86K 34
O=C(Oc1cccc2cccnc12)c1ccc(Br)o1	none
C=CCSc1nc2sc(C)c(C)c2c(=O)n1N	none (no result: HUVEC inhibit, H69AR growth 86K, Lung fibro prol)
CC(C)COc1cccc(C(=O)Nc2ccc(S(=O)(=O)N3CCOCC3)cc2)c1	H69AR growth 86K 22
Cn1c(=O)n(CCc2ccccc2)c(=O)c2c1nc1n2CCCN1Cc1ccccc1	H69AR growth 86K 27
Cc1cc(Cl)ccc1NC(=O)NC1CCN(S(=O)(=O)c2ccc(F)cc2)CC1	H69AR growth 86K 39.3
CN(Cc1cn(C)c2ccccc12)C(=S)Nc1cc(F)cc(F)c1	none (no result: HUVEC inhibit, H69AR growth 86K, Lung fibro prol)
COCCN1CCn2c(nc3cc(NC(=O)NC4CCCCC4)ccc32)C1	none
COc1ccc(OC)c2sc(N3CCCCC3)nc12	Lung fibro prol 45.6
CC(=O)Oc1ccc(N2C(=O)C3C(C2=O)C2(C)C=CC3(C)O2)cc1 (configuration not stated)	H69AR growth 86K 2.3, Lung fibro prol 27 (no result: bCat KO growth, HCT116 PTEN-null)
C=C(C)C1Cc2nc(N)nc(C)c2C1 (configuration not stated)	none
CCc1ccc(-c2nc(CN3CCC(C(=O)N4CCN(c5ccccc5)CC4)CC3)c(C)o2)cc1	HUVEC inhibit 3.5, bCat KO growth 2.0, H69AR growth 86K 1.2, HCT116 PTEN-null 2.4
Cc1ccc(NC(=O)CSc2nnc(Cn3c(=O)sc4ccccc43)n2C)cc1Cl	H69AR growth 86K 29
CCn1c(SCc2nc3ccccc3[nH]2)nnc1-c1ccc(OC)cc1	none
CC1(C)OC(C)(C)/C(=C/Nc2ccccc2)C1=O	none (no result: HUVEC inhibit, H69AR growth 86K, Lung fibro prol)
N#Cc1ccsc1NC(=O)CSc1ncn[nH]1	none
CC(C)N1CCC2(CC1)N=C(c1ccc3c(c1)OCO3)CC(c1cc(Cl)ccc1O)N2 (configuration not stated)	HUVEC inhibit 30, bCat KO growth 2.5, H69AR growth 86K 1.5, Lung fibro prol 5.9, HCT116 PTEN-null 2.9
c1cncc(-c2nc(NCC3COc4ccccc4O3)c3ccccc3n2)c1 (configuration not stated)	H69AR growth 86K 15.8
COc1cccc(/C=N\n2c(C)nnc2C)c1OC	none (no result: HUVEC inhibit, H69AR growth 86K, Lung fibro prol)
CNC(=S)N1C2CCC1CC(NC(=O)NC13CC4CC(CC(C4)C1)C3)C2 (configuration not stated)	none (no result: HUVEC inhibit, H69AR growth 86K, Lung fibro prol)
O=C(Nc1cccc2c1[nH]c1ccccc12)C(F)(F)F	H69AR growth 86K 11
Cc1ccccc1OCc1nc(-c2ccc(NC(=O)c3ccco3)cc2)no1	none
COC(=O)c1ccc(NC(=O)C2CCCN(S(=O)(=O)c3cnc[nH]3)C2)cc1 (configuration not stated)	none
CCn1c(Cc2ccc(OC)cc2)nnc1SCC(=O)Nc1cccc(C(=O)OC)c1	bCat KO growth 0.9, Lung fibro prol 48, HCT116 PTEN-null 0.6
CCn1cc(C(=O)Nc2nncs2)c(=O)c2cc(F)c(N3CCN(C(=O)c4ccco4)CC3)cc21	none (no result: bCat KO growth, HCT116 PTEN-null)
CC1(C)Cc2c(c(N3CCOCC3)nc3snc(Br)c23)CO1	H69AR growth 86K 19
CCN1CCc2c(C#N)c(N3CCOCC3)nc(NCc3ccccc3)c2C1	none
CCCCCCCCOC(=O)C1=C(C)Nc2nnnn2C1c1cccs1 (configuration not stated)	HUVEC inhibit 2.5
CCc1ccc(C(=O)CSc2n[nH]c(-c3ccncc3)n2)cc1	none
Cc1ccc(C(=O)NC(NC(=O)c2ccc(C)cc2)c2cccc([N+](=O)[O-])c2)cc1	none (no result: HUVEC inhibit, H69AR growth 86K, Lung fibro prol)
O=C(c1cccs1)N(C(=O)c1cccs1)c1ccc(Br)cn1	H69AR growth 86K 26.5
COC(=O)c1c(NC(=O)CSc2nnc3ccccn23)sc2c1CCC2	none (no result: HUVEC inhibit, H69AR growth 86K, Lung fibro prol)
COc1cc2cc(CN(Cc3nnnn3Cc3ccco3)C3CCCCC3)c(=O)[nH]c2cc1OC	none
CCCn1c(=O)[nH]c2ccccc21	none
Cc1cc(OCc2nc(-c3ccc(NC(=O)c4cccnc4)cc3)no2)ccc1Cl	none (no result: HUVEC inhibit, H69AR growth 86K, Lung fibro prol)
COc1ccc2c(c1OC)C(=O)O[C@@H]2[C@H]1c2c(cc3c(c2OC)OCO3)CCN1C	H69AR growth 86K 30
CCCC(=O)C1=C(c2ccccc2)C(C#N)(C#N)C(C#N)=C1N	none
CCOc1cc(CNCCc2ccc(S(N)(=O)=O)cc2)ccc1OCc1ccc(Cl)cc1	bCat KO growth 1.4, HCT116 PTEN-null 1.7 (no result: HUVEC inhibit, H69AR growth 86K, Lung fibro prol)
COc1ccccc1N1CCN(C(=O)c2cc(-c3ccc(C)cc3)on2)CC1	none
CCOC(=O)c1c2c(n(C)c1COC)C(=O)C(=O)c1ccc(Br)cc1-2	HUVEC inhibit 2.1, H69AR growth 86K 1.5, Lung fibro prol 2.2 (no result: bCat KO growth, HCT116 PTEN-null)
Cc1cccc(C)c1NC(=O)CSCC(=O)c1ccc(O)c(O)c1	H69AR growth 86K 18.3
CCOC(=O)c1ccc(NC(=O)CN2C(=O)C(CC)SC(CC)C2=O)cc1 (configuration not stated)	none (no result: HUVEC inhibit, H69AR growth 86K, Lung fibro prol)
CCOc1ccc(CC(=O)Nc2c(C(N)=O)oc3ccc(Br)cc23)cc1OCC	H69AR growth 86K 37
Oc1ccccc1-c1nc(NCC2CCCO2)c2ccccc2n1 (configuration not stated)	H69AR growth 86K 35.5
COc1cc(CNCCc2ccc(S(N)(=O)=O)cc2)ccc1OCC(=O)NC1CCCCC1	none (no result: HUVEC inhibit, H69AR growth 86K, Lung fibro prol)
COc1cc(-c2nnc3sc(-c4cccnc4)nn23)cc(OC)c1OC	none (no result: bCat KO growth, HCT116 PTEN-null)
Fc1ccccc1-c1csc(=Nc2cccnc2)n1CCCn1ccnc1	none (no result: HUVEC inhibit, H69AR growth 86K, Lung fibro prol)
CC(C)Cn1c(=O)c2c(nc3n2CCCN3CCc2ccccc2)n(C)c1=O	H69AR growth 86K 34
COc1cccc(C2=NOC(C(=O)NCc3ccccc3)C2)c1 (configuration not stated)	H69AR growth 86K 26
CCN(CC)S(=O)(=O)c1ccc(-c2nnc(SCC(=O)N3CCOCC3)o2)cc1	none
COc1cccc(-c2nc(NCC3CCCO3)c3ccccc3n2)c1O (configuration not stated)	H69AR growth 86K 31.9
COC(=O)c1sc(N)c(C(=O)OC)c1COC(=O)c1c(C)noc1C	H69AR growth 86K 19
CCOc1ccc(C2c3cc(OC)c(OC)cc3CC(=O)N2c2ccc(OC)cc2)cc1 (configuration not stated)	none (no result: HUVEC inhibit, H69AR growth 86K, Lung fibro prol)
CC(=O)c1coc2ccc(OCCN3CCCCC3)cc12	none
COc1ccccc1-c1nc2cc3ccccc3cc2nc1-c1ccccc1	none (no result: HUVEC inhibit, H69AR growth 86K, Lung fibro prol)
O=C(N/N=C/C(Br)=C\c1ccccc1)c1n[nH]c2c1CCC2	HUVEC inhibit 22, bCat KO growth 3.9, H69AR growth 86K 5.3, HCT116 PTEN-null 2.2
Oc1ccccc1N=Cc1ccc[nH]1	H69AR growth 86K 35
OC(CNc1ccccc1)COc1ccc(OCC(O)CNc2ccccc2)cc1 (configuration not stated)	bCat KO growth 1.7, HCT116 PTEN-null 1.6 (no result: HUVEC inhibit, H69AR growth 86K, Lung fibro prol)
